Results on six compounds are retold here after ChEMBL document CHEMBL2321843, “Opioid peptidomimetics: leads for the design of bioavailable mixed efficacy μ opioid receptor (MOR) agonist/δ opioid receptor (DOR) antagonist ligands” (J Med Chem, 2013).

Experiment [1] addresses Mu-type opioid receptor (Rattus norvegicus) (UniProt P33535). The experiment is described as follows: Agonist activity at rat MOR expressed in rat C6 cells assessed as stimulation of [35S]GTPgammaS binding at 10 uM after 1 hr by liquid scintillation counting analysis relative to DAMGO. In kind it is functional, cell-based.
Experiment [2] deals with T1, Kappa-type opioid receptor (Homo sapiens, UniProt P41145). In kind it is cell-based, CHO.
T1 sequence (P41145 whole entry): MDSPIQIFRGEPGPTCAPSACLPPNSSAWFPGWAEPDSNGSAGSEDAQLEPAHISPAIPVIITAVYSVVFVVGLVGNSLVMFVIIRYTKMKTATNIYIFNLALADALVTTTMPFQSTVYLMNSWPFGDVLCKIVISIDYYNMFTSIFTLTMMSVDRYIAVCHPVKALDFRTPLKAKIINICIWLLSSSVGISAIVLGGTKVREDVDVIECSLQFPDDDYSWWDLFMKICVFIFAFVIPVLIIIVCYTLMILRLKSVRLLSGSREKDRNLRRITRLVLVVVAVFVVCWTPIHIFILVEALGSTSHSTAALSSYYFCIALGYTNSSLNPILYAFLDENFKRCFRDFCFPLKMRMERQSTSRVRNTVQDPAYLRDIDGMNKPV
In experiment [3] the target is T2, Mu-type opioid receptor (Rattus norvegicus, UniProt P33535). As to the kind of experiment: Displacement of [3H]diprenorphine from rat MOR expressed in rat C6 cells after 1 hr by liquid scintillation counting analysis. The class given is cell-based.
T2 sequence (P33535 whole entry): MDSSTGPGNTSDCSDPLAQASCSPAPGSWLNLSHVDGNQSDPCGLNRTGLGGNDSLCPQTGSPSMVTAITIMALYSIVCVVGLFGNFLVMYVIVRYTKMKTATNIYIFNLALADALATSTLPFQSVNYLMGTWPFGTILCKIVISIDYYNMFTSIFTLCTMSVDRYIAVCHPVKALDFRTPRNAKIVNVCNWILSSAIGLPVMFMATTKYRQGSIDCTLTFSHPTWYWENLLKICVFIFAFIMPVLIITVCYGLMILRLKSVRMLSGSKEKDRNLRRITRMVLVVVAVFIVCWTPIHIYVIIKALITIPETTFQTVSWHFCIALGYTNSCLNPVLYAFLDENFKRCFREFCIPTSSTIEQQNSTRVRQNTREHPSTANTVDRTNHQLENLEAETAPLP
The target of experiment [4] is T3, Delta-type opioid receptor (Rattus norvegicus, UniProt P33533). The experiment is described as follows: Displacement of [3H]diprenorphine from rat DOR expressed in rat C6 cells after 1 hr by liquid scintillation counting analysis. The class given is cell-based.
T3 sequence (P33533 whole entry): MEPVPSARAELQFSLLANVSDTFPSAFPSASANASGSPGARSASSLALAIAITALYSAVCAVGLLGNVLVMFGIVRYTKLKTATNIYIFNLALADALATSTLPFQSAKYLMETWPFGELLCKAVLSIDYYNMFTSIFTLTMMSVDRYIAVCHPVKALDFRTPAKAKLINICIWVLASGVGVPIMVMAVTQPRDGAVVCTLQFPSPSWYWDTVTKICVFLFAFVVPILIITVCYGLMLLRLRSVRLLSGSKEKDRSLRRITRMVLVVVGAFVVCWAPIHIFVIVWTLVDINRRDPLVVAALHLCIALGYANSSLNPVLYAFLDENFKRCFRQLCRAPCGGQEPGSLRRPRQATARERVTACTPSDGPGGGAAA
The target of experiment [5] is T1, Kappa-type opioid receptor. The class given is functional, cell-based, CHO.
Experiment [6] addresses T2, Mu-type opioid receptor. As to the kind of experiment: Agonist activity at rat MOR expressed in rat C6 cells assessed as stimulation of [35S]GTPgammaS binding after 1 hr by liquid scintillation counting analysis. The class given is functional, cell-based.
In experiment [7] the target is T3, Delta-type opioid receptor. As to the kind of experiment: Agonist activity at rat DOR expressed in rat C6 cells assessed as stimulation of [35S]GTPgammaS binding after 1 hr by liquid scintillation counting analysis. The class given is functional, cell-based.
The target of experiment [8] is T1, Kappa-type opioid receptor. Conditions: CHO, 10 uM.
Experiment [9] concerns the target Delta-type opioid receptor (Rattus norvegicus) (UniProt P33533). As to conditions: C6.
The test system of experiment [10] is Mus musculus. As to the kind of experiment: Antinociceptive activity in C57BL/6 mouse assessed as increase in duration of maximal activity at 10 mg/kg, ip by warm water tail withdrawal assay. On the set-up: dose 10 mg/kg. In kind it is functional, organism-based. The method in brief:
(§1)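 Male C57BL/6 mice given a single ip dose of 10 mg/kg. Tail-withdrawal latency (50 °C water, 20 s cutoff) measured at varying times after dosing to build a time course.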

Experiment [11] deals with Delta-type opioid receptor (Rattus norvegicus) (UniProt P33533). The experiment is described as follows: Agonist activity at rat DOR expressed in rat C6 cells assessed as stimulation of [35S]GTPgammaS binding at 10 uM after 1 hr by liquid scintillation counting analysis relative to DPDPE. The class given is functional, cell-based.
Chain of Delta-type opioid receptor (Rattus norvegicus) (P33533 whole entry): as above
Experiment [12] relates to Mus musculus. As to the kind of experiment: Antinociceptive activity in C57BL/6 mouse assessed as tail withdrawal latency at 3.2 to 32 mg/kg, ip after 30 mins by warm water tail withdrawal assay in presence of opioid antagonist naltrexone. The class given is functional, organism-based. The method, boiled down:
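Male C57BL/6 mice pretreated ip with naltrexone 1 mg/kg, 30 min before testing. Cumulative ip dosing to totals of 3.2, 10 and 32 mg/kg at 30 min intervals, with latency read 30 min after each injection. Tail tip immersed in 50 °C water, 20 s cutoff.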

Experiment [13] concerns Mus musculus. As to the kind of experiment: Antinociceptive activity in C57BL/6 mouse assessed as duration of maximal activity at 10 mg/kg, ip by warm water tail withdrawal assay. In kind it is functional. As to conditions: route intraperitoneal. The method, boiled down: as §1
Experiment [14] deals with Mus musculus. As to the kind of experiment: Antinociceptive activity in ip dosed C57BL/6 mouse assessed as tail withdrawal latency after 30 mins by warm water tail withdrawal assay. The class given is functional.

Active and inactive are the calls of the source.

Chain of Mu-type opioid receptor (Rattus norvegicus) (P33535 whole entry): as the sequence (P33535 whole entry) above

Turning to `Cc1cc(O)cc(C)c1C[C@H](N)C(=O)N[C@@H]1CCNc2ccc(CC3Cc4ccccc4C3)cc21`, the Emax amounted to 86% in experiment [1] and 38% in experiment [8]. For the same compound, the Ki came out at 1.2 nM in experiment [2], 0.16 nM on Mu-type opioid receptor [3] and 4.1 nM in experiment [4]. Further, the EC50 in [5] (read-out: EC50) is 68 nM; at Mu-type opioid receptor [6], 0.24 nM; in experiment [7] it was “Not Active”.

With `Cc1cc(O)cc(C)c1C[C@H](N)C(=O)N[C@@H]1CCNc2ccc(Cc3ccc4ccccc4c3)cc21`, the Emax in experiment [1] turned out to be 96%. Besides, the Ki in experiment [2] came out at 54 nM; in experiment [4], 10 nM. For the same compound, the EC50 result in experiment [5] (cho) and in experiment [7] was “Not Active” throughout. The same compound came in with a Ke in [9] of 34.3 nM.

Regarding `CN1CC[C@]23c4c5ccc(O)c4O[C@H]2[C@@H](O)C=C[C@H]3[C@H]1C5`, the result in the experiment with Mus musculus [10] was Active.

In the case of `Cc1cc(O)cc(C)c1C[C@H](N)C(=O)N[C@@H]1CCNc2ccc(Cc3cccc4ccccc34)cc21`, the values for the Emax in experiment [11] and in [1] were 15% and 93%, respectively. Moreover, the EC50 entry in [5] (cho) is listed as “Not Active”.

For `Cc1cc(O)cc(C)c1C[C@H](N)C(=O)N[C@@H]1CCNc2ccc(Cc3ccccc3)cc21`, in the experiment with Mus musculus [12], the result was inactive. Also, the Time in the experiment on Mus musculus [13] is listed as 60 min. Also, the Activity entry with Mus musculus [14] is “Dose-dependent effect”. In addition, in the experiment with Mus musculus [14] (C57BL/6, Tail, 0.5 h), the ED50 came to 3 mg/kg.

For `Cc1cc(O)cc(C)c1C[C@H](N)C(=O)N[C@@H]1CCNc2ccc(CCc3ccccc3)cc21`, in [1], the Emax is 45%. In addition, the EC50 entry in experiment [5] (cho) and in [7] was “Not Active” in each case.
